Assay results: ChEMBL document CHEMBL1143585, “Synthesis of some cryptolepine analogues, assessment of their antimalarial and cytotoxic activities, and consideration of their antimalarial mode of action” (J Med Chem, 2005)

Experiments:
[1] = species on record: Mus musculus; assay: Mean survival time taken as number of days before illness due to Plasmodium berghei in untreated mice (Mus musculus); type: functional
In short: (§1)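 Peters' 4-day suppressive test in female BALB/c mice (18-20 g), five per group. Each mouse got 1 × 10^7 P. berghei ANKA-infected erythrocytes iv. Drug was given ip in 0.2 mL daily for 4 consecutive days. Survival time was the number of days before signs of malaria illness, compared with untreated infected controls.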

[2] = test system: Mus musculus; assay: In vivo antimalarial activity of compound against Plasmodium berghei was determined as suppression of parasitaemia in mice (Mus musculus) at 10 mg/kg treated for 4 days; type: functional
[3] = test system: Mus musculus; assay: In vivo antimalarial activity of compound against Plasmodium berghei in mice (Mus musculus) at dose of 10 mg/kg treated for 4 days; type: functional
[4] = molecular target: T1, Histidine-rich protein PFHRP-II (Plasmodium falciparum) (UniProt P05227); assay: Antiplasmodial activity as IC50 against Beta-hematin formation; type: functional
T1 sequence (whole entry): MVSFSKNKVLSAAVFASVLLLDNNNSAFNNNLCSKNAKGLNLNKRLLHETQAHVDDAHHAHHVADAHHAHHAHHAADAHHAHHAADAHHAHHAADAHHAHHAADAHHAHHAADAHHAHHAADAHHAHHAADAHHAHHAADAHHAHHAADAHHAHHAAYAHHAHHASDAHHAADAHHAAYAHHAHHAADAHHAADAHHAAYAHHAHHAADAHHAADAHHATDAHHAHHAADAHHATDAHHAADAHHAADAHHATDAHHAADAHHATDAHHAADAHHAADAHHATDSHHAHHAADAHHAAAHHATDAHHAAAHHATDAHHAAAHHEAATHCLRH
In short: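 β-Hematin inhibition (BHIA) assay: hemin (0.4 µmol/well) in DMSO with compound at 0.25–2 (or 4) molar equivalents to hemin, in triplicate. Final DMSO was 25%. Formation started with 8 M acetate buffer pH 5.0, then 37 °C for 18 h. The centrifuged pellet was dissolved in 0.1 M NaOH and read at 405 nm. BHIA50 is the drug equivalents relative to hemin giving 50% inhibition.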

[5] = test system: Mus musculus; assay: Mean survival time taken as number of days before illness due to Plasmodium berghei when mice (Mus musculus) treated with 10 mg/kg dose for 4 days; g=mice (Mus musculus) survived the test; type: functional, organism-based; set-up: dose 10 mg/kg; in short: as §1
[6] = test system: Plasmodium falciparum; assay: Normalized IC50 as product of antiplasmodial IC50 and vacuolar accumulation IC50; type: functional, organism-based
[7] = test system: Mus musculus; assay: Mean survival time taken as number of days before illness due to Plasmodium berghei when mice (Mus musculus) treated with 50 mg/kg dose for 4 days; type: functional; in short: as §1
[8] = test system: Plasmodium falciparum; assay: […] accumulation into acidic parasitic food vacuole (pH=5.5) relative to Cryptolepine; type: functional
In short: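 Calculated from each compound's spectrophotometric pKa via a pH-trapping equation, assuming food-vacuole pH 5.5 and external pH 7.4. The result is expressed relative to cryptolepine's ratio. pKa came from UV spectra (0.05 mg mL-1) in at least seven buffers of pH 5.8–13.0, plus 0.1 M NaOH and 0.1 M HCl. pKa was taken as the midpoint of the λmax absorbance plot. Two experiments per compound.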

[9] = test system: Plasmodium falciparum; assay: In vitro antiplasmodial concentration against multidrug-resistant Plasmodium falciparum K1; type: functional, organism-based
In short: (§2)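 P. falciparum K1 ring-stage cultures in human A+ erythrocytes (RPMI 1640, A+ serum, glucose), at 2.5% hematocrit and 1% parasitemia. Two-fold serial dilutions in duplicate, final DMSO ≤0.5%. Incubated 48 h at 37 °C under 93% N2/3% O2/4% CO2. Growth read as parasite lactate dehydrogenase activity (APAD/NBT, 550 nm). IC50 by linear regression; at least three separate determinations.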

[10] = test system: Plasmodium falciparum; assay: […] accumulation into acidic parasitic food vacuole at pH=5.5; type: functional
[11] = test system: Mus musculus; assay: In vivo antimalarial activity of compound against Plasmodium berghei was determined as suppression of parasitemia in mice (Mus musculus) at 50 mg/kg treated for 4 days; type: functional
[12] = Ionization constant for the compound; type: physicochemical
[13] = test system: MAC15A; assay: Cytotoxicity against MAC15A mouse adenocarcinomas of the colon cells; type: functional, cell-based; conditions: Mus musculus, MAC15A
In short: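 MTT assay. MAC15A cells were seeded at 2 × 10^3 per well and attached overnight at 37 °C, 5% CO2. Drugs were dissolved in DMSO and diluted in medium (max 0.1% DMSO), eight wells per concentration, 96 h exposure. MTT (0.5 mg/mL) was then added for 24 h. Formazan was dissolved in DMSO and read at 550 nm. Survival is relative to vehicle control; IC50 from triplicate experiments.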

[14] = test system: Mus musculus; assay: In vivo antimalarial activity of compound against Plasmodium berghei in mice (Mus musculus) at dose of 50 mg/kg treated for 4 days; type: functional
[15] = test system: Plasmodium falciparum; assay: In vitro antiplasmodial activity for Plasmodium falciparum; type: functional, organism-based; conditions: Plasmodium falciparum; in short: as §2
[16] = test system: MAC15A; assay: Ratio of cytotoxic to that of antiplasmodial activity was determined; type: functional, Mus musculus
[17] = test system: Mus musculus; assay: In vivo antimalarial activity of compound against Plasmodium berghei was determined as suppression of parasitemia in mice (Mus musculus) at 25 mg/kg treated for 4 days; type: functional
In short: (§3)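 Peters 4-day suppressive test in female BALB/c mice (18–20 g), five per group. Mice were infected iv with 1 × 10^7 P. berghei ANKA-infected erythrocytes. Drug was given ip daily for four consecutive days. Blood smears were taken on day 5, and % parasitemia suppression was calculated against untreated infected controls. Survival was recorded as days until signs of malaria illness.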

[18] = test system: Mus musculus; assay: Mean survival time taken as number of days before illness due to Plasmodium berghei when mice (Mus musculus) treated with 3.125 mg/kg dose for 4 days; type: functional; in short: as §1
[19] = test system: Mus musculus; assay: Mean survival time taken as number of days before illness due to Plasmodium berghei when mice (Mus musculus) treated with 25 mg/kg dose for 4 days; type: functional; in short: as §1
[20] = test system: Mus musculus; assay: In vivo antimalarial activity of compound against Plasmodium berghei in mice (Mus musculus) at dose of 25 mg/kg treated for 4 days; type: functional; in short: as §3
[21] = test system: Mus musculus; assay: Mean survival time taken as number of days before illness due to Plasmodium berghei when mice (Mus musculus) treated with 6.25 mg/kg dose for 4 days; type: functional; in short: as §1
[22] = test system: Mus musculus; assay: In vivo antimalarial activity of compound against Plasmodium berghei in mice (Mus musculus) at dose of 3.125 mg/kg treated for 4 days; type: functional; in short: as §3
[23] = test system: Mus musculus; assay: In vivo antimalarial activity of compound against Plasmodium berghei was determined as suppression of parasitemia in mice (Mus musculus) at 3.125 mg/kg treated for 4 days; type: functional; in short: as §3
[24] = test system: Mus musculus; assay: In vivo antimalarial activity of compound against Plasmodium berghei was determined as suppression of parasitemia in mice (Mus musculus) at 12.5 mg/kg treated for 4 days; type: functional; in short: as §3
[25] = test system: Mus musculus; assay: In vivo antimalarial activity of compound against Plasmodium berghei in mice (Mus musculus) at dose of 6.25 mg/kg treated for 4 days; type: functional; in short: as §3
[26] = test system: Mus musculus; assay: Mean survival time taken as number of days before illness due to Plasmodium berghei when mice (Mus musculus) treated with 12.5 mg/kg dose for 4 days; type: functional; in short: as §1
[27] = test system: Mus musculus; assay: In vivo antimalarial activity of compound against Plasmodium berghei was determined as suppression of parasitemia in mice (Mus musculus) at 6.25 mg/kg treated for 4 days; type: functional; in short: as §3
[28] = test system: Mus musculus; assay: In vivo antimalarial activity of compound against Plasmodium berghei in mice (Mus musculus) at dose of 12.5 mg/kg treated for 4 days; type: functional; in short: as §3
[29] = test system: Mus musculus; assay: In vivo antimalarial activity of compound against Plasmodium berghei in mice (Mus musculus) at dose of 20 mg/kg treated for 4 days; c = toxic after 2nd dose; type: functional, organism-based; set-up: dose 20 mg/kg
[30] = test system: Mus musculus; assay: In vivo antimalarial activity of compound against Plasmodium berghei was determined as suppression of parasitaemia in mice (Mus musculus) at 20 mg/kg treated for 4 days; c=toxic after the 2nd dose; type: functional, organism-based; set-up: dose 20 mg/kg
[31] = test system: Mus musculus; assay: Mean survival time taken as number of days before illness due to Plasmodium berghei when mice (Mus musculus) treated with 20 mg/kg dose for 4 days; c=toxic after the 2nd dose; type: functional, organism-based; set-up: dose 20 mg/kg
[32] = species on record: Mus musculus; assay: Mean survival time taken as number of days before illness due to Plasmodium berghei in […] mice (Mus musculus); c=toxic after the 2nd dose; type: functional, organism-based

Row | SMILES | Mean survival time [1] [days] | BHIA50 [4] | IC50 [6] [nM] | Mean survival time [7] [days] | Ratio [8] | IC50 [9] [nM] | Vascular accumulation ratio [10] | Suppression of parasitemia [11] [%] | pKa [12] | IC50 [13] [nM] | Parasitemia [14] [%] | IC50 [15] [nM] | Ratio [16] | other results
1 | CCN(CC)CCCC(C)Nc1ccnc2cc(Cl)ccc12.O=P(O)(O)O.O=P(O)(O)O (stereo unspecified) [CHLOROQUINE PHOSPHATE] | 8.56 | 1.44 |  |  |  |  |  |  |  |  |  |  |  | Suppression of parasitemia [2]: 100%; Parasitemia [3]: 0%; Mean survival time [5]: Mice survived
2 | COc1ccc2c(c1)cc1[nH]c3ccccc3c1[n+]2C.[Cl-] | 5 | 1.96 | 950 | 5 | 1 | 950 | 79.43 | 9.3 | 11.4 | 4310 | 12.08 | 950 | 4.54 | 
3 | C[n+]1c2ccc(Br)cc2cc2[nH]c3ccc(Br)cc3c21.[Cl-] | 10 | 1.53 |  |  | 0.99 |  | 77.9 |  | 9.1 |  |  |  | 123 | Suppression of parasitemia [17]: 91.4%; Mean survival time [18]: 10 days; Mean survival time [19]: 15 days; Parasitemia [20]: 1.24%; Mean survival time [21]: 11.6 days; Parasitemia [22]: 12.1%; Suppression of parasitemia [23]: 15.9%; Suppression of parasitemia [24]: 75.4%; Parasitemia [25]: 7.67%; Mean survival time [26]: 11.8 days; Suppression of parasitemia [27]: 46.7%; Parasitemia [28]: 3.55%
4 | C[n+]1c2ccccc2cc2[n-]c3ccccc3c21.Cl [CRYPTOLEPINE HYDROCHLORIDE] |  |  |  |  |  |  |  |  |  | 3950 |  | 440 | 8.98 | Parasitemia [29]: Toxic after second dose; Suppression of parasitemia [30]: Toxic after second dose; Mean survival time [31]: Toxic after second dose; Mean survival time [32]: Toxic after second dose
5 | C[n+]1c2ccc(F)cc2cc2[nH]c3ccccc3c21.[Cl-] | 5 | 1.24 | 1210 | 5 | 1 | 1210 | 79.41 | 55.1 | 11.2 | 4790 | 5.98 | 1210 | 3.96 | 
